This is a sample that favours compounds with a hit; in the whole collection about 1.7% have one here.
CAL PDZ FP-1: inhibitors of human CAL PDZ peptide binding. Q9HD26. purified CAL PDZ, TMR-peptide fluorescence polarization, 1 h. inhibition, % at 24.9 µM. 0.92% of 300,000 active. AID 602252;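 active = mean inhibition of at least 30% with at least half of replicates also reaching 30%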;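 also: 0% = DMSO neutral control and 100% = excess unlabeled competitor peptide PRC23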
AI-2 QS modul: modulates the Vibrio harveyi AI-2 quorum sensing system; Vibrio harveyi JMH597 AI-2 luminescence/OD600 ratio, 9 h; stronger effect = lower value; strain lacks LuxN and CqsS sensors; 0 = neutral-control median; activity change, % at 7.5 µM; 0.4% of 300,000 active; AID 2094; in the data active = activity change below about -75%, passing the limit was not always enough;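 also: luminescence divided by OD600 gain over 9 h not by final OD600 alone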
ARNT-TACC3 inh: disruptors of human ARNT/TACC3 interaction; AlphaScreen His-ARNT PAS-B/GST-TACC3 binding, luminescence; TACC3 fragment carries E629A point mutation; 0.66% of 390,000 active; Q9Y6A5; inhibition, % at 9.99 µM; AID 623870;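 active = mean inhibition of replicates at least 50% and at least half of replicates each reaching 50%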;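 also: 0% = complete ARNT plus TACC3 wells and 100% = ARNT alone without TACC3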
Rce1 inhib: inhibitors of yeast Ras-converting enzyme; Q03530; AID 2563; 0.27% of 290,000 active; yeast membranes, quenched prenylated peptide cleavage fluorescence; calls only;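 active = fall in fluorescence gain of 50% or more versus controls, with final raw signal at or below 3038400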;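 also: plate controls were neutral control wells for no effect and wells lacking membranes for full effect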
Target sequence (Q03530 whole entry, looked up): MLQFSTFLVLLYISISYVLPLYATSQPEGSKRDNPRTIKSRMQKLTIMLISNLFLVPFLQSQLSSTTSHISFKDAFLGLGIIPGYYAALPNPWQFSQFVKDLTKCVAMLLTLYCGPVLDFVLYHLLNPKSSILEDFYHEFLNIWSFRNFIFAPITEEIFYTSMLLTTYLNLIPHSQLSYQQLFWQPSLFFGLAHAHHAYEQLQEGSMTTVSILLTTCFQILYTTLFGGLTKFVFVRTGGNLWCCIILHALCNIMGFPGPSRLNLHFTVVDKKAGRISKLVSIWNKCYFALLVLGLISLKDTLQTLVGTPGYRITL
CAL PDZ FP-2: inhibitors of human CAL PDZ peptide binding; purified CAL PDZ, TMR-peptide fluorescence polarization, 1 h; 0.02% of 330,000 active; AID 504414; Q9HD26; inhibition, % at 20 µM;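 active = highest replicate inhibition of at least 40%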;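 also: plate controls were DMSO neutral control wells for no effect and unlabeled competitor peptide control wells for full effect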
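Material – purified CerCALP PDZ construct · Detection – FP readout, S and P plane fluorescence · Measure – percent inhibition from loss of millipolarization · Controls – unlabelled peptide for full inhibition, DMSO wells as neutral · Probe or stimulus – TMR-labelled reporter peptide T*-PRC34 bound in PDZ groove · Times – 1 h at RT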
* = called active by the depositor; i = inactive; / = not tested or not shown; + = active, no number.

SMILES	CAL PDZ FP-1	AI-2 QS modul	ARNT-TACC3 inh	Rce1 inhib	CAL PDZ FP-2
N#C/C(=C\c1ccc(OC(=O)c2cccs2)cc1)c1nc2ccccc2[nH]1	-2	43	/	i	-1
CCOC(=O)C1CCCN(S(=O)(=O)c2ccc(Cl)nc2)C1 (centres undefined)	46*	30	-3	i	1
O=C1c2ccsc2SCCN1Cc1ccc(Cl)cc1	-2	16	-9	i	-1
Oc1ccccc1Oc1c(F)c(F)nc(N2CCCC2)c1F	-3	-94*	/	i	-2
Oc1c(Br)cc(Br)c2cccnc12	0	/	8	/	-1
CC(=O)OC1OCCOC1NC(=S)NCc1ccco1 (centres undefined)	6	10	1	i	0
C/C=C/c1cnc2c(c1)C(=O)N([C@@H](C)CO)C[C@@H](C)[C@@H](CN(C)S(=O)(=O)c1ccc(OC)cc1)O2	/	/	3	/	/
c1ccc(CCNc2ccnc3cc4ccccc4cc23)cc1	-2	24	27	+	1
CC(Oc1ccc(Br)cc1)C(=O)NCc1ccccn1 (centres undefined)	2	41	22	i	-2
Cc1nnc(SCC(=O)N2CCCC(C(=O)c3ccc(Cl)cc3)C2)o1 (centres undefined)	38*	25	-4	i	/
Cc1ccc(-c2nn3c(C)nnc3s2)cc1NC(=O)c1ccc(-c2ccc(Cl)cc2Cl)o1	-4	/	-7	/	-3
COc1ccccc1/C=C/C=N/n1c(-c2ccccn2)n[nH]c1=S	-4	22	65*	i	0
C=C(C)CSc1nnc([C@@H]2CCCN2)o1	42*	14	1	i	0
O=C(Nc1ccccc1F)c1ccc(CN2CCc3ccccc3C2)cc1	132*	1	-7	i	/
O=C(O)c1ccccc1C(=O)Nc1ccc(Oc2cccc3ccccc23)cc1	/	41	-1	/	-2
O=C(Nc1ccc(N2CCOCC2)c(Cl)c1)c1ccc(Cl)cc1	-4	6	-2	i	-1
COc1ccc(NC(=O)CCCCCn2nnc3ccccc3c2=O)cc1OC	-1	26	-5	i	/
CCCCn1c(N)c(N(CCOC)C(=O)c2cnc(C)cn2)c(=O)[nH]c1=O	38*	4	-1	i	-2
COc1cccc(/C=C2\SC(=S)N(CCCC(=O)N3CCCCC3CCO)C2=O)c1 (centres undefined)	88*	9	9	i	0
COc1ccc(Nc2nc(N3CCCC3)nc3ccccc23)c(OC)c1	-2	47	3	i	-3
O=C(O)CCCCCNS(=O)(=O)c1cccc2c1C(=O)c1ccccc1C2=O	-3	6	58*	i	0
COc1ccc(CCNC(=O)Cn2c(-c3nonc3N)nc3ccccc32)cc1OC	40*	-8	2	i	/
CCCCN(C(=O)CC1CCCCC1)c1c(N)n(CC(C)C)c(=O)[nH]c1=O	/	/	3	/	-1
CN(C)c1ccc(C(=O)OCC(=O)NCCCc2ccccc2)cc1	1	19	-5	i	0
CCCN1[C@@H]2c3ccc(C4=CCCC4)c(=O)n3C[C@@H]2[C@@H](CO)[C@@H]1C(=O)NCc1cccc(OC)c1	/	/	1	/	/
SMILES	CAL PDZ FP-1	AI-2 QS modul	ARNT-TACC3 inh	Rce1 inhib	CAL PDZ FP-2
C[C@@H]1CN([C@H](C)CO)C(=O)c2cc(NS(=O)(=O)c3ccc(F)cc3)ccc2O[C@@H]1CN(C)CC1CCCCC1	/	/	0	/	/
Cc1ccc(OCCn2c(=O)cnc3ccccc32)cc1	-3	14	-4	i	-1
CC(C)c1ccc(N(CC(=O)N2CCOCC2)S(C)(=O)=O)cc1	86*	28	-1	i	-7
CCN1CCN(c2ccc(S(=O)(=O)N3CCOCC3)cc2NC(=O)C2CCC(C(C)(C)C)CC2)CC1 (centres undefined)	73*	/	/	/	-1
O=C(NNc1nc2ccccc2s1)c1ccc(F)cc1	-3	-77*	7	i	-2
O=C1NC(=O)C(=Cc2ccc(Cl)cc2Cl)S1	0	/	-5	/	-1
c1ccc(CNc2nc(-c3ccccn3)nc3ccccc23)cc1	-4	2	70*	i	-3
OC1(CC#CCN2CCCCC2)c2ccccc2-c2ccccc21	-6	11	-4	i	-2

Screening results (PubChem)
